Assay outcomes: PubChem BioAssay, Sanford-Burnham Center for Chemical Genomics
Most compounds without a hit are left out; they make up all but 1.3% or so of the library.
Diaphorase inh: diaphorase inhibition or chemical oxidation counter-screen; diaphorase resazurin-to-resorufin fluorescence, NADH, 16 min; bacterial (C. kluyveri) enzyme, not human; inhibition, % at 20 µM; hit rate 0.69% among 190,000;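 active means primary screen inhibition at 20 µM above a set limit, cut at about 50% in these data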
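Test system: Clostridium kluyveri diaphorase enzyme / Quantity: diaphorase at 0.14 U/mL in enzyme working solution / Incubation: 16-min room-temperature incubation before reading / Benchmarks: NADH-free wells as positive control, DMSO-only neutral wells / Signal: resorufin fluorescence 544/590 nm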
PfGluPho inh: PfG6PD (Plasmodium falciparum) enzyme inhibition; PfGluPho enzyme, NADPH resazurin-diaphorase fluorescence; inhibition, % at 20 µM; hit rate 0.78% among 350,000; AID 504690;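 active means inhibition reaching at least a set limit at 20 µM in the primary screen, cut at about 59% in these data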
HKDC1 inh: blocks human hexokinase HKDC1 activity; Q2TB90; recombinant HKDC1, G6PDH/diaphorase resazurin coupled fluorescence; inhibition, % at 20 µM; hit rate 0.16% among 340,000; AID 493160;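 active means inhibition above about 35% when tested at 20 µM, limit read from the data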
Target sequence (Q2TB90 whole entry, looked up): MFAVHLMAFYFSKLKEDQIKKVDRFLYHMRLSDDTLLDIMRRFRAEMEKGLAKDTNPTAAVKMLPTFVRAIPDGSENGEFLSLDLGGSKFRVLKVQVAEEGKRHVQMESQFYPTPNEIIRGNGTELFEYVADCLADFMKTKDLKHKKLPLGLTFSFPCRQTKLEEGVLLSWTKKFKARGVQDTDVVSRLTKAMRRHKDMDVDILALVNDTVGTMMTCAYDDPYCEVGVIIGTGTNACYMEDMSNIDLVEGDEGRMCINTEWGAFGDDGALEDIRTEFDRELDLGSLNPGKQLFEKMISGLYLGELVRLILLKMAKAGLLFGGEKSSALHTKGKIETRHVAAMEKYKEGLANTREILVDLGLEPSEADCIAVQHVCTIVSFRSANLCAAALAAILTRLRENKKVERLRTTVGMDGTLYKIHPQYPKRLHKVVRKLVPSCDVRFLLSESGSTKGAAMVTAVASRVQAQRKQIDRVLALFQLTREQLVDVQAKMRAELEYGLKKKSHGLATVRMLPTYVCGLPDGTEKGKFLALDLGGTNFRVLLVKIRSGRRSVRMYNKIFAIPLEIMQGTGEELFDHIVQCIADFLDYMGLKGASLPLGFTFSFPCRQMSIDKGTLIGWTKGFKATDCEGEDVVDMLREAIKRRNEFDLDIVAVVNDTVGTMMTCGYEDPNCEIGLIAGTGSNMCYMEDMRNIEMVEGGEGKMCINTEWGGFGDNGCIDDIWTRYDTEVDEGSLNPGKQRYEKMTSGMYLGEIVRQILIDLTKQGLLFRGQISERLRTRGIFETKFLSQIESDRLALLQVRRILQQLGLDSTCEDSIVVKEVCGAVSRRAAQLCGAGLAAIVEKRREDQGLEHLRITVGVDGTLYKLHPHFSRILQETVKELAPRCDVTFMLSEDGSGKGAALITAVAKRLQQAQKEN
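Test system: HK5 enzyme. Quantity: 5 µg/mL HK5 final. Reagent: glucose and ATP substrates. Schedule: 90 min reaction incubation at room temperature, dark. Technique: resazurin-to-resorufin fluorescence via G6PDH and diaphorase coupling, 525/613 nm. Control set: DMSO wells with and without enzyme mix.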
Diaphorase act: activates diaphorase or chemically reduces, flagging diaphorase assay artifacts. activation factor at 20 µM. Diaphorase/resazurin coupled assay, resorufin fluorescence, 16 min; active compounds read high; 1 = vehicle wells, 0 = NADH-free wells. hit rate 0.005% among 190,000;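 active means diaphorase activity raised at least twofold by the compound at 20 µM; inactive means activation factor below 2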
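Material: purified diaphorase enzyme from Clostridium kluyveri; Also added: 0.114 mM NADH and 0.1 mM resazurin, final amounts; Doses: single compound dose of 20 µM, 1% DMSO final; Times: 16 min enzyme reaction, ambient temperature; Detection: resorufin fluorescence, excitation 544 nm, emission 590 nm; Measure: increased resorufin signal from activators or reducing compounds.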
G6PDH counter: counter-screen for G6PDH assay hits: L. mesenteroides G6PDH inhibition; Purified L. mesenteroides G6PDH, diaphorase/resazurin coupled fluorescence, 45 min; inhibition, % at 5 µM; hit rate 0.12% among 200,000; AID 1020; in the data active means inhibition above about 50%
A number is an active result.

What do the screens show for `CC(C)COCc1ccc(O)c2ncccc12`?
Diaphorase inh: 55; PfGluPho inh: inactive; HKDC1 inh: inactive; Diaphorase act: inactive; G6PDH counter: inactive

How did NC(=O)C1=C[C@H](c2csc3ccccc23)C[C@H](OCCCCO)O1 do in these assays?
Diaphorase inh: 56; PfGluPho inh: inactive; HKDC1 inh: inactive; Diaphorase act: inactive; G6PDH counter: inactive

What do the screens show for `CCOC(=O)c1c(NC(=O)C2C3CCC(O3)C2C(=O)O)sc2c1CCC(CC)C2` (stereo not drawn)?
Diaphorase inh: 55; PfGluPho inh: inactive; HKDC1 inh: inactive; Diaphorase act: inactive; G6PDH counter: inactive

How did COc1cc(CN(C)Cc2ccccc2)cc(OC)c1O do in these assays?
Diaphorase inh: inactive; PfGluPho inh: inactive; HKDC1 inh: inactive; Diaphorase act: inactive; G6PDH counter: 51

Results for CC(C)/C(=N/Nc1ccccc1[N+](=O)[O-])c1ccccc1 ?
Diaphorase inh: 50; PfGluPho inh: inactive; HKDC1 inh: inactive; Diaphorase act: inactive; G6PDH counter: inactive

Results for Oc1ccc(CNc2ccccc2F)c2cccnc12 ?
Diaphorase inh: 89; PfGluPho inh: inactive; HKDC1 inh: inactive; Diaphorase act: inactive; G6PDH counter: inactive

How did O=c1c2ccccc2sn1-c1ccc(F)cc1 do in these assays?
PfGluPho inh: 113; HKDC1 inh: inactive

What do the screens show for `CCCC[n+]1ccn(C2=C([O-])c3ccccc3C(=O)/C2=N\S(=O)(=O)c2ccccc2)c1`?
Diaphorase inh: inactive; PfGluPho inh: inactive; HKDC1 inh: inactive; Diaphorase act: inactive; G6PDH counter: 56

How did Cc1cnc(NC(=O)c2sc3ccccc3c2Cl)s1 do in these assays?
Diaphorase inh: inactive; PfGluPho inh: inactive; HKDC1 inh: inactive; Diaphorase act: inactive; G6PDH counter: inactive

Results for CC(=O)N/C(=C\c1ccccc1)C(=O)OCC(=O)NC1CCS(=O)(=O)C1 (stereo not drawn) ?
PfGluPho inh: inactive; HKDC1 inh: inactive

How did CCN(C(=O)CSc1nnc(-c2ccc(OC)cc2)n1C(C)C)C1CCS(=O)(=O)C1 (stereo not drawn) do in these assays?
PfGluPho inh: inactive; HKDC1 inh: inactive

Results for CC1C(=O)N(Cc2cn(Cc3ccco3)nn2)CCS(=O)(=O)N1Cc1ccc(-c2ccc(Cl)cc2)cc1 (stereo not drawn) ?
PfGluPho inh: inactive

What do the screens show for `CCOC(=O)c1c(NC(=O)CSc2nnc3c(Cl)cc(Cl)cn23)sc2c1CCC2`?
Diaphorase inh: 69; PfGluPho inh: inactive; HKDC1 inh: inactive; Diaphorase act: inactive; G6PDH counter: inactive

How did O=C(N=Nc1c(O)[nH]c2ccc(F)cc12)c1ccc(NS(=O)(=O)c2cccs2)cc1 do in these assays?
PfGluPho inh: inactive; HKDC1 inh: inactive

What do the screens show for `CC(=NNC(=S)Nc1ccc(C)cc1)c1ccccn1`?
PfGluPho inh: inactive; HKDC1 inh: inactive

Results for CCn1c(CC(=O)Nc2ccccc2F)nnc1SCC(=O)NC1=NCCS1 ?
PfGluPho inh: inactive

What do the screens show for `Cc1ccc(C2=NCN(c3ccc(C(=O)O)cc3)C(=S)N2)cc1`?
Diaphorase inh: inactive; Diaphorase act: inactive; G6PDH counter: inactive

How did Oc1ccc(CN2CCCCC2)c2cccnc12 do in these assays?
Diaphorase inh: 58; PfGluPho inh: inactive; HKDC1 inh: inactive; Diaphorase act: inactive; G6PDH counter: 50

What do the screens show for `CC(C)(C)c1nnc(NC(=O)c2ccc3c(c2)OCO3)s1`?
PfGluPho inh: 105; HKDC1 inh: inactive

Results for CC1CCCCC1NC(=O)CN1CCC(NC(=O)C(C)(C)C)CC1 (stereo not drawn) ?
PfGluPho inh: inactive

How did Cc1sc2nc[nH]c(=S)c2c1-c1ccccc1 do in these assays?
Diaphorase inh: 82; PfGluPho inh: inactive; HKDC1 inh: inactive; Diaphorase act: inactive; G6PDH counter: inactive

How did COc1ccc(-c2csc(NC(=O)CCNC(=O)c3ccco3)n2)cc1 do in these assays?
PfGluPho inh: inactive

Results for CC(C)n1c(=O)[nH][nH]c1=S ?
PfGluPho inh: 75; HKDC1 inh: inactive

How did Cc1ccc(N(C)S(=O)(=O)c2ccc(C)cc2)cc1 do in these assays?
Diaphorase inh: inactive; PfGluPho inh: inactive; HKDC1 inh: inactive; Diaphorase act: inactive; G6PDH counter: inactive

How did O=C(COc1cccnc1[N+](=O)[O-])N1CCN(C(=O)c2ccco2)CC1 do in these assays?
Diaphorase inh: 59; PfGluPho inh: inactive; HKDC1 inh: inactive; Diaphorase act: inactive; G6PDH counter: inactive

What do the screens show for `CN(C)CCN(Cc1cc2cc3c(cc2[nH]c1=O)OCCO3)C(=S)NCC1CCCO1` (stereo not drawn)?
Diaphorase inh: 50; PfGluPho inh: inactive; HKDC1 inh: inactive; Diaphorase act: inactive; G6PDH counter: inactive

How did C=CCN(CC=C)Cc1cc(=O)n2c(-c3ccccc3)csc2n1 do in these assays?
PfGluPho inh: inactive; HKDC1 inh: inactive

What do the screens show for `CC(=O)Nc1nonc1NC(C)=O`?
Diaphorase inh: inactive; PfGluPho inh: inactive; HKDC1 inh: inactive; Diaphorase act: inactive; G6PDH counter: inactive

Results for Cc1cc2cc(C)c3nnc(SCC(=O)NCc4ccc5c(c4)OCO5)n3c2cc1C ?
Diaphorase inh: inactive; PfGluPho inh: inactive; HKDC1 inh: inactive; Diaphorase act: inactive; G6PDH counter: inactive

Results for CCCCC[n+]1ccn(C2=C([O-])c3ccccc3C(=O)/C2=N\S(=O)(=O)c2ccccc2)c1 ?
Diaphorase inh: inactive; PfGluPho inh: inactive; HKDC1 inh: inactive; Diaphorase act: inactive; G6PDH counter: 55

Results for CN=c1scc(-c2ccc(F)cc2)n1/N=C/c1ccc(O)c(O)c1 ?
Diaphorase inh: 50; PfGluPho inh: inactive; HKDC1 inh: inactive; Diaphorase act: inactive; G6PDH counter: inactive

How did Oc1ccc(CN2CCN(c3ccccc3)CC2)c2cccnc12 do in these assays?
Diaphorase inh: 66; PfGluPho inh: inactive; HKDC1 inh: inactive; Diaphorase act: inactive; G6PDH counter: inactive

How did COc1ccc(N=c2ssnc2Cl)cc1 do in these assays?
Diaphorase inh: inactive; PfGluPho inh: 83; HKDC1 inh: inactive; Diaphorase act: inactive; G6PDH counter: inactive

How did CC(C)c1ccc(/C=C2\SC(=O)N(CC(=O)NC3C=CS(=O)(=O)C3)C2=O)cc1 (stereo not drawn) do in these assays?
PfGluPho inh: inactive; HKDC1 inh: inactive

Results for CC(C(=O)N1CCN(c2ccccc2)CC1)c1ccc([N+](=O)[O-])cc1 (stereo not drawn) ?
PfGluPho inh: inactive; HKDC1 inh: inactive

How did O=C(COC(=O)c1ccc(S(=O)(=O)C(F)F)cc1)Nc1ccccc1C(=O)NC1CC1 do in these assays?
PfGluPho inh: inactive; HKDC1 inh: inactive

Results for Cc1ccc(-c2csc3nc[nH]c(=S)c23)cc1 ?
Diaphorase inh: 70; PfGluPho inh: inactive; HKDC1 inh: inactive; Diaphorase act: inactive; G6PDH counter: inactive

Results for Cc1cc(/C=C2\SC(=Nc3ccccc3)NC2=O)c(C)n1-c1ccc(S(N)(=O)=O)cc1 ?
Diaphorase inh: inactive; PfGluPho inh: inactive; HKDC1 inh: inactive; Diaphorase act: inactive; G6PDH counter: inactive

What do the screens show for `N=c1c2ccccc2nc2n1CCCCC2`?
PfGluPho inh: inactive
